The list is not random: actives were taken first. Their share in the collection is about 4.2%.
PfM18AAP inh: PfM18AAP enzyme inhibition; inhibition, % at 7.35 µM; recombinant PfM18AAP, H-Glu-NHMec fluorogenic cleavage; 290,000 tested, 1.2% active;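 active = inhibition above the campaign mean inhibition over all tested compounds plus 3 SD, cut at about 28% in these data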;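 note: 0% = plate median of test compound wells and 100% = 2 mM ZnCl2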
HDAC3 inh: human HDAC3 inhibition | O15379 | inhibition, % at 8.3 µM | recombinant HDAC3, fluorogenic peptide/trypsin coupled, fluorescence | 320,000 tested, 0.15% active; in the data active = inhibition above about 26%, passing the limit was not always enough; inconclusive = no clear call, values can overlap the other calls
Target sequence (O15379 whole entry, looked up): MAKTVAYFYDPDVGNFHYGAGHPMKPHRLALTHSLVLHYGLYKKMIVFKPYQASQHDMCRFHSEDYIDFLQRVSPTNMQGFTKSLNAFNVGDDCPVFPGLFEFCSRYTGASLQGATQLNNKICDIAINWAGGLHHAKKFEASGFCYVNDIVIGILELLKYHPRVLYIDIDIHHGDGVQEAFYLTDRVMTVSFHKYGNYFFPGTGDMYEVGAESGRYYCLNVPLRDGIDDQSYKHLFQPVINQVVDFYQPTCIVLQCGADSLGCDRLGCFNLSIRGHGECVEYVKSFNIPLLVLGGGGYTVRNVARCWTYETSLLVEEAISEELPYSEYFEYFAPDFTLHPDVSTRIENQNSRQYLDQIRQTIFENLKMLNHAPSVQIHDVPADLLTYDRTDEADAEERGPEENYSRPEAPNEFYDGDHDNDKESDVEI
CTSL1 counter: counter-screen for PFM18AAP inhibitors: inhibitors of F. hepatica cathepsin L1; recombinant F. hepatica cathepsin L1, Z-Leu-Arg-MCA fluorescence; inhibition, % at 5.96 µM; 300,000 tested, 0.49% active;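 active = inhibition above the mean of all tested compounds plus 3 SD, set per screening campaign, cut at about 17% in these data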;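 note: 0% = plate median of test compound wells and 100% = 1 µM Z-Phe-Ala-diazomethylketone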
SENP1 FRET inh: SENP1 (human) catalytic domain inhibition; Q9P0U3; recombinant SENP1 catalytic domain, CyPet-SUMO1-YPet FRET cleavage; inhibition, % at 10 µM; 360,000 tested, 0.21% active;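 active = inhibition at least 30% at 10 µM, raw YFP signal under a set limit, fluorescence ratio 0.5 to 1.5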;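 note: 0% = enzyme with DMSO and 100% = no enzyme wells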
Target sequence (Q9P0U3 419-644 limits assumed): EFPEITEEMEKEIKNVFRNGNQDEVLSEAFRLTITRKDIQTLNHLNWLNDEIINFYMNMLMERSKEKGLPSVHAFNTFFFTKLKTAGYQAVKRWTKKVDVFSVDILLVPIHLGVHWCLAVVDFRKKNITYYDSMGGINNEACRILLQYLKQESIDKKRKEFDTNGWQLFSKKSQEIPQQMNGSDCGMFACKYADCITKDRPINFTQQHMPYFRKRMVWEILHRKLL
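System: Recombinant human SENP1 catalytic domain, His6-tagged | Incubation: Enzyme reaction for 50 min at room temperature, dark | Medium: Tris pH 8 with BME, BSA, NP40 and catalase | Also added: 25 nM SUMO1 FRET substrate | Compound: 10 µM single point, 0.5% DMSO | Measured by: FRET fluorescence in CFP and YFP emission channels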
AHR act: activators of human aryl hydrocarbon receptor | P35869 | AHR-responsive luciferase reporter cells, luminescence | activation, % at 5 µM | 320,000 tested, 2.5% active; in the data active = activation above about 47%;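 note: 0% = vehicle wells and 100% = reference agonist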
FXN GAA850 act: activators of GAA850 frataxin (FXN) promoter; HEK293 lucGAA850 FXN promoter luciferase reporter, 24 h; percent of 10 µM SAHA response; AID 540364; 360,000 tested, 0.56% active; activation, % at 6 µM;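 active = activation above the average of all compounds screened plus 3 SD, cutoff fixed separately per campaign, cut at about 7.5% in these data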;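 note: 0% = DMSO wells and 100% = 10 µM SAHA wells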
Active calls of the source: *; u = inconclusive; x = no result shown.

SMILES | PfM18AAP inh | HDAC3 inh | CTSL1 counter | SENP1 FRET inh | AHR act | FXN GAA850 act
O=C(NCc1nnc2c(C(F)(F)F)cc(Cl)cn12)c1ccc2c(c1)OCO2 | -9 | -1 | 1 | -3 | 52* | 0
COc1ccc(C(=O)Nc2c(O)ccc3ccccc23)cc1OC | x | 0 | -3 | 3 | 53* | 2
COc1cccc(/C=N\NC(=O)c2sc(N)nc2C)c1OC | -4 | 3 | 3 | -4 | 60* | 0
COc1ccc(NC(=O)c2oc3ccccc3c2C)cn1 | -1 | 7 | 2 | -2 | 51* | 4
COC(=O)C[C@@H]1C=C[C@H](NC(=O)Nc2ccc(F)cc2)[C@@H](CO)O1 | x | x | x | 2 | x | x
Cc1ccnc(NC(=O)c2cccc(S(=O)(=O)N3CCCc4ccccc43)c2)c1 | x | 8 | -1 | 1 | 10 | 2
CCOC(=O)CC(=O)CSc1nc2ccc(C)cc2cc1C#N | 26 | 4 | -3 | -28 | 9 | 6
CC(=O)Nc1ccc(NC(=O)C2CCN(c3ccc(C(F)(F)F)cn3)CC2)cc1 | 3 | 3 | 0 | 3 | 0 | 3
Cc1cc(C)c(S(=O)(=O)Nc2cc(SCC(=O)O)c(O)c3ccccc23)cc1C | -5 | 9 | 15 | x | 61* | x
S=C(Nc1ccccc1)Nc1nc2ccccc2n1CCOc1ccc(Cl)cc1 | -11 | 7 | -4 | 0 | 55* | 2
COc1cc(/C=C2\CCC(C3CCCC3)C2=O)cc(OC)c1OC (centres undefined) | -1 | 3 | 27* | 3 | 6 | 2
CC(Sc1nc2ncc(Cl)cc2[nH]1)C(=O)Nc1ccccc1[N+](=O)[O-] (centres undefined) | x | x | x | 2 | x | 1
CC(C)c1ccc(/C=C(\NC(=O)c2ccccc2)C(=O)NCCN2CCOCC2)cc1 | 2 | u | 1 | -1 | 1 | 0
CSc1nc(/C=C2\C=Nc3ccccc32)c(O)n1C | 2 | 3 | 3 | -127 | 51* | 4
O=C(O)Cc1sc(Nc2ccc(F)cc2)nc1-c1cccs1 | 29* | 1 | -1 | -34 | 17 | 7
Cn1c(=O)[nH]c(=O)c2c1nc(N1CCCCC1)n2CC(O)COc1ccc([N+](=O)[O-])cc1 (centres undefined) | -12 | -1 | 7 | 1 | 0 | -1
CC(C)(C)NNC(=S)Nc1cccc(C(F)(F)F)c1 | -5 | -6 | -2 | 3 | -1 | 1
CCOC(=O)C1(C)CCN1C(=O)c1cccc(Cl)c1 (centres undefined) | x | x | x | -1 | x | 1
Cc1ccc2nc(SCC(=O)Nc3ccc(C(N)=O)cc3)[nH]c2c1 | -2 | 9 | -1 | 0 | 25 | 2
Cc1cc(F)ccc1S(=O)(=O)Nc1ccccc1C(=O)NC1CCN(Cc2ccccc2)CC1 | x | x | x | 2 | x | 1
Cc1cc(C)c(NC(=O)CSc2nc3ncc(Br)cc3[nH]2)c(C)c1 | -2 | 3 | 2 | -1 | 12 | 1
Brc1ccccc1-c1nc(-c2ccccc2)no1 | -15 | 0 | 2 | x | 50* | x
O=c1[nH][nH]c(-c2ccccc2O)c1C(C[N+](=O)[O-])c1cccc(Cl)c1 (centres undefined) | 30* | 1 | 4 | 2 | 12 | 1
Cc1ccc(S(=O)(=O)N2CCOCC2)cc1NC(=O)COC(=O)c1ccco1 | x | x | x | -1 | x | -1
O=C(Nc1nc2cc3c(cc2s1)OCCO3)c1cccc(N2C(=O)CCC2=O)c1 | 0 | -1 | -1 | 0 | 52* | -2
SMILES | PfM18AAP inh | HDAC3 inh | CTSL1 counter | SENP1 FRET inh | AHR act | FXN GAA850 act
COc1ccc(-c2nc3c4ccccc4ccn3c2CN2CCOCC2)cc1OC | -5 | -24 | 2 | 1 | 58* | 4
CCC[C@H]1CN(c2ccccc2)C(=O)[C@@H]1CC(=O)Nc1ccc(Br)cc1 | x | x | x | 3 | x | 0
O=C(NC(=S)Nc1ccccc1N1CCCCC1)c1cccs1 | -2 | -5 | 5 | 1 | 45 | 6
Cc1sc2ccc3sccc3c2[n+]1C | 30* | 16 | -2 | 0 | -4 | 1
O=C(O)c1ccc(/C=N/NC(=O)c2cc(-c3ccc4c5c(cccc35)CC4)n[nH]2)cc1 | -6 | 9 | -1 | 2 | 78* | 1
Cc1ccc2c(C)c(C(=O)N3CCCCC3CO)oc2c1C (centres undefined) | -12 | 0 | 4 | 2 | 4 | 2
COc1ccc(S(=O)(=O)N2CCCC(C(=O)NCc3ccco3)C2)cc1OC (centres undefined) | -6 | -1 | -1 | 2 | 4 | 0
Cc1nnc(SCC(=O)NCc2ccc3c(c2)OCO3)s1 | -9 | 2 | 4 | -1 | 2 | 2
CC1Oc2ccccc2OC1C(=O)Nc1ccccn1 (centres undefined) | 0 | 1 | 0 | 3 | 68* | 1
FC(F)(F)c1cccc(-n2cc(-c3ccccc3)[nH]c2=S)c1 | 21 | 7 | -2 | 0 | 61* | 3
CN(C)C(=O)c1ccc(NC(=O)CSc2nnc(-c3ccc4c(c3)OCO4)o2)cc1 | x | x | x | 1 | x | 0
COc1cccc(/C=N/NC(=O)C(=O)N/N=C/c2cccc(OC)c2OC)c1OC | 4 | -4 | -1 | 4 | 5 | 3
CN1C(=O)/C(=C2\SC(N)=NC2=O)c2ccccc21 | -23 | 8 | -4 | 1 | 73* | 1
CC1CCCC(C)N1C(=O)c1ccc(S(=O)(=O)NCc2ccco2)cc1 (centres undefined) | 11 | -6 | -9 | 0 | 0 | -1
COc1ccc(-c2ccn(-c3cccc(F)n3)n2)cc1 | 32* | x | x | -16 | x | 0
COc1cc(OC)c(OC)cc1/C=N/NC(=O)CCc1c(C)n[nH]c1C | -6 | -2 | 3 | 2 | 8 | 1
CC(C)c1ccc(N=C2N=C(N)c3ccccc32)cc1 | -6 | 3 | -1 | 2 | 48* | 5
O=C(CNC(=O)c1ccco1)N/N=C/c1ccc(C(=O)O)cc1 | 3 | 5 | 4 | 1 | 2 | 3
CCOC(=O)[C@]12CCCC=C1N(Cc1ccco1)C(=O)[C@H](CC(=O)NCC1CCCCC1)C2 | x | x | x | 0 | x | x
CC(=O)N1CCc2c(sc(NC(=O)c3ccc(S(=O)(=O)N(C)CC4CCCO4)cc3)c2C(N)=O)C1 (centres undefined) | x | x | x | -14 | x | -1
CCCN(C(=O)CCCSc1nc2ccccc2[nH]1)c1c(N)n(Cc2ccccc2)c(=O)[nH]c1=O | x | 0 | 19* | -5 | 4 | 0
O=C1/C(=C/c2cccnc2)CCc2c1[nH]c1ccccc21 | -4 | 6 | 7 | 4 | 73* | -7
CCN(CC)c1ccc(/C=N/NC(=O)c2ccc3nc[nH]c3c2)cc1 | 2 | 6 | 4 | -48 | 13 | 0
Nc1c(Cl)c(Cl)nc(C(=O)N/N=C/c2ccco2)c1Cl | 4 | 0 | 0 | -2 | 53* | 1

Bioassay records from PubChem BioAssay.
